The source of these data is PubChem BioAssay.

SMILES strings stand for the structures. The source made the active and inactive calls.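 The calls were made as follows, unless noted: active = viability at or below 30% in both replicate assays; inconclusive = viability at or below 30% in just one of the two assays; inactive = the rest.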

Assay [1] is described as follows: SK-BR-3 cell growth inhibitors, pilot screen, 24 h, human (AID 572;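 active = viability at or below 10% of carrier control in both of two separate runs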;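 also: compound exposure lasted between 18 and 24 h rather than exactly 24 h; 100% = carrier-treated control wells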). The note with it: SK-BR-3 viability, CellTiter-Glo luminescence, at 10 µM, stronger effect = lower value.
Assay [2] can be described thus: HUVEC growth inhibition – cell-based, human, primary screen (AID 575).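 Also: 100% = median of untreated cell wells with 0.1% DMSO on each plate.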 As to conditions: HUVEC proliferation, CellTiter-Glo luminescence, 72 h; at 10 µM; stronger effect = lower value. In outline: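 Material: primary human umbilical vein endothelial cells / Schedule: 72 h exposure, 37 °C, 5% CO2, 30 min RT equilibration / Signal: ATP-based CellTiter-Glo luminescent read / Read-out basis: percent of median DMSO-control luminescence / Control set: 32 DMSO-only cell-control wells (high), 32 MePR drug-control wells (low) per plate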

Assay [3] in a line: growth inhibitors of H69AR lung tumor, primary screen, human, duplicate replicates (AID 580;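 active = viability at or under a set limit in both replicates, limit being median viability minus 3 SD, cut at about 48% in these data, passing the limit was not always enough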;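 also: 100% = mean luminescence of untreated wells and 0% = no signal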). As to conditions: H69AR lung tumor cells viability, ATP luminescence, 72 h; at 10 µM; stronger effect = lower value.
Assay [4] can be described thus: reversal of MRP1-mediated doxorubicin resistance, pilot screen, H69AR cells, doxorubicin co-treatment (AID 601;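 active = viability loss from added drug above about 55%, and viability with drug at most 40%, in both replicates, limit read from the data, passing the limit was not always enough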). The note with it: CellTiter-Glo, 72 h, at 10 µM; for differential viability (reversal): stronger effect = higher value.
A short description of assay [5]: 384-well plate pilot, post-Golgi transport modulator project, inhibition of yeast transport mutant growth (AID 636; in the data active = inhibition above about 31%). As to conditions: absorbance 615 nm, about 18 h, stronger effect = higher value.
A short description of assay [6]: growth suppression of yeast trafficking mutant, preliminary HTS, modulators of trafficking downstream of Golgi apparatus project, 1536-format plate, OD 615 nm (AID 637; in the data active = inhibition above about 30%). The note with it: yeast transport mutant growth, absorbance 615 nm, 18 h; stronger effect = higher value.
The mark [7] stands for this setting: H69AR cells + 2 uM doxorubicin, measured here: viability with 2 uM doxorubicin, stronger effect = lower value.
Setting [8] is: H69AR cells, compound alone cytotoxicity.

Consider `CC(=O)Nc1ccc(N=Cc2nc(-c3ccc(C)cc3)oc2O)cc1`, for which the viability in assay [1] is 102% (inactive); in assay [2], 96.2% (inactive); in assay [3] it was 94.5% (inactive); in assay [4] (setting [7]), 92.9%; in assay [4] (setting [8]) it was 94.5%. In addition, the differential viability (reversal) in assay [4] (H69AR cells + 2 uM doxorubicin) is 1.61% (inactive). Besides, the inhibition in assay [5] is 0% (inactive); in assay [6] it was -1.8% (inactive).

`O=C(NCc1cccs1)c1cc2c(s1)CS(=O)(=O)C2`: the viability in assay [1] was 116% (inactive); in assay [2], 101% (inactive); in assay [3], 98.1% (inactive); in assay [4] (setting [7]) it was 93.8%; in assay [4] (setting [8]), 98.1%. Further, in assay [4] (H69AR cells + 2 uM doxorubicin), the differential viability (reversal) was 4.27% (inactive). Moreover, the values for the inhibition in assay [5] and in assay [6] were -4% (inactive) and -1.64% (inactive), respectively.

Take `CCOC(=O)c1cnc(C(C)(C)C)[nH]c1=O`: the viability in assay [1] is 106% (inactive); in assay [2] it was 102% (inactive); in assay [3] it was 95.8% (inactive); in assay [4] (setting [7]), 88%; in assay [4] (setting [8]) it was 95.8%. For the same compound, the differential viability (reversal) in assay [4] (H69AR cells + 2 uM doxorubicin) is 7.84% (inactive). Moreover, the results for the inhibition in assay [5] and in assay [6] were -6.22% (inactive) and -0.91% (inactive), respectively.

Turning to `COc1nc(-c2ccc(Cl)cc2)ccc1-c1noc(-c2ccncc2)n1`, the viability in assay [1] is 109% (inactive); in assay [2], 103% (inactive); in assay [3], 82.4% (inactive); in assay [4] (setting [7]), 80.4%; in assay [4] (setting [8]), 82.4%. In addition, the differential viability (reversal) in assay [4] (H69AR cells + 2 uM doxorubicin) is 1.99% (inactive). In addition, the values for the inhibition in assay [5] and in assay [6] were -6.99% (inactive) and -7.64% (inactive), respectively.

As for `O=S(=O)(Nc1nc2ccccc2nc1NCc1ccco1)c1cccs1`, the viability in assay [1] was 91% (inactive); in assay [2], 100% (inactive); in assay [3] it was 29% (active); in assay [4] (setting [7]), 51.9%; in assay [4] (setting [8]), 29%. The differential viability (reversal) in assay [4] (H69AR cells + 2 uM doxorubicin) is -23% (inactive). The inhibition in assay [5] was -5.68% (inactive); in assay [6], 0.73% (inactive).

On to `O=C(NC(=O)c1ccc(Cl)cc1)Nc1cc(N2CCCCC2)ncn1`, for which the viability in assay [1] is 85% (inactive); in assay [2] it was 93.9% (inactive); in assay [3], 91.1% (inactive); in assay [4] (setting [7]), 93%; in assay [4] (setting [8]) it was 91.1%. Also, the differential viability (reversal) in assay [4] (H69AR cells + 2 uM doxorubicin) was -1.91% (inactive). The inhibition in assay [5] is -7.4% (inactive); in assay [6], 3.87% (inactive).

As for `N#Cc1c(N)oc(-c2cccs2)c1-c1cccs1`, the viability was 107% (inactive) in assay [1]; 107% (inactive) in assay [2]; 95% (inactive) in assay [3]; 93.2% in assay [4] (setting [7]); 95% in assay [4] (setting [8]). For the same compound, in assay [4] (H69AR cells + 2 uM doxorubicin), the differential viability (reversal) is 1.77% (inactive). The inhibition in assay [5] was -6.93% (inactive); in assay [6] it was -3.82% (inactive).

In the case of `CCCC1(CCC)NC(=O)NC1=O`, the viability in assay [1] was 121% (inactive); in assay [2], 94.7% (inactive); in assay [3] it was 98.2% (inactive); in assay [4] (setting [7]), 98.1%; in assay [4] (setting [8]) it was 98.2%. Moreover, the differential viability (reversal) in assay [4] (H69AR cells + 2 uM doxorubicin) is 0.09% (inactive). Moreover, the inhibition in assay [5] was -0.26% (inactive); in assay [6] it was 0.66% (inactive).

In the case of `CCCCN1CN(S(=O)(=O)c2cccs2)c2nc3ccccc3nc21`, the viability in assay [1] was 97% (inactive); in assay [2] it was 109% (inactive); in assay [3], 83.7% (inactive); in assay [4] (setting [7]) it was 88.8%; in assay [4] (setting [8]), 83.7%. The differential viability (reversal) in assay [4] (H69AR cells + 2 uM doxorubicin) was -5.09% (inactive). Moreover, the inhibition in assay [5] is -10.1% (inactive); in assay [6], -4.18% (inactive).

For `CC(C)OC(=O)c1cccc(C(=O)O)n1`, the viability in assay [1] was 110% (inactive); in assay [2] it was 91% (inactive); in assay [3], 96% (inactive); in assay [4] (setting [7]), 94.1%; in assay [4] (setting [8]), 96%. For the same compound, the differential viability (reversal) in assay [4] (H69AR cells + 2 uM doxorubicin) was 1.99% (inactive). For the same compound, the inhibition in assay [5] is -1.69% (inactive); in assay [6] it was -5.57% (inactive).

On to `O=C(CN1C(=O)NC2(CCCCC2)C1=O)Nc1ccc(S(=O)(=O)N2CCOCC2)cc1`, for which the viability is 124% (inactive) in assay [1]; 98.3% (inactive) in assay [2]; 96.3% (inactive) in assay [3]; 82.7% in assay [4] (setting [7]); 96.3% in assay [4] (setting [8]). For the same compound, the differential viability (reversal) in assay [4] (H69AR cells + 2 uM doxorubicin) is 13.6% (inactive). For the same compound, the inhibition in assay [5] is -3.38% (inactive); in assay [6], 3.77% (inactive).

On to `CCC(=O)Oc1ccc(C/C(=N\O)c2ccc(O)cc2O)o1`, for which the viability in assay [1] was 85% (inactive); in assay [2], 90.6% (inactive); in assay [3], 52.5% (inactive); in assay [4] (setting [7]), 85.5%; in assay [4] (setting [8]) it was 52.5%. Also, the differential viability (reversal) in assay [4] (H69AR cells + 2 uM doxorubicin) was -33% (inactive). The inhibition is 3.01% (inactive) in assay [5] and 13.8% (inactive) in assay [6].

In the case of `Cc1cc(C)nc(N2CCC(C(=O)Nc3ccc(Oc4ccccc4)cc3)CC2)n1`, the viability was 67% (inactive) in assay [1]; 105% (inactive) in assay [2]; 88.9% (inactive) in assay [3]; 88.2% in assay [4] (setting [7]); 88.9% in assay [4] (setting [8]). The differential viability (reversal) in assay [4] (H69AR cells + 2 uM doxorubicin) was 0.65% (inactive). Moreover, the inhibition in assay [5] is -8.36% (inactive); in assay [6], 1.09% (inactive).

Turning to `C[C@H](CCC(=O)O)[C@H]1CC[C@H]2[C@@H]3C(=O)C[C@@H]4CC(=O)CC[C@]4(C)[C@H]3CC(=O)[C@]12C`, the viability was 128% (inactive) in assay [1]; 88.9% (inactive) in assay [2]; 96% (inactive) in assay [3]; 102% in assay [4] (setting [7]); 96% in assay [4] (setting [8]). The differential viability (reversal) in assay [4] (H69AR cells + 2 uM doxorubicin) is -6.55% (inactive). Further, the inhibition is 0.65% (inactive) in assay [5] and -0.83% (inactive) in assay [6].

In the case of `CCn1cc(C2Nc3ccccc3C(=O)N2O)c(C)n1` (stereo unspecified), the viability in assay [1] is 93% (inactive); in assay [2] it was 126% (inactive); in assay [3] it was 90% (inactive); in assay [4] (setting [7]), 90.5%; in assay [4] (setting [8]) it was 90%. For the same compound, in assay [4] (H69AR cells + 2 uM doxorubicin), the differential viability (reversal) was -0.465% (inactive). The inhibition was -5.27% (inactive) in assay [5] and -2.91% (inactive) in assay [6].

As to `COC(=O)c1ccc(C2C(C#N)=C(N)Oc3cc(C)n(C)c(=O)c32)cc1` (stereo unspecified), the viability was 104% (inactive) in assay [1]; 95.5% (inactive) in assay [2]; 97.8% (inactive) in assay [3]; 95.4% in assay [4] (setting [7]); 97.8% in assay [4] (setting [8]). Also, the differential viability (reversal) in assay [4] (H69AR cells + 2 uM doxorubicin) was 2.3% (inactive). The figures for the inhibition in assay [5] and in assay [6] were -0.82% (inactive) and -3.23% (inactive), respectively.

In the case of `CC(=O)OCC(=O)[C@@]1(O)CC[C@H]2[C@@H]3CCC4=CC(=O)CC[C@]4(C)[C@H]3C(=O)C[C@@]21C`, the viability in assay [1] was 108% (inactive); in assay [2], 95.9% (inactive); in assay [3] it was 104% (inactive); in assay [4] (setting [7]), 95.2%; in assay [4] (setting [8]) it was 104%. Moreover, the differential viability (reversal) in assay [4] (H69AR cells + 2 uM doxorubicin) was 8.62% (inactive). For the same compound, the inhibition was -4.55% (inactive) in assay [5] and -1.33% (inactive) in assay [6].
